Test results as given in ChEMBL document CHEMBL1125797, “Synthesis, characterization and myocardial uptake of cationic bis(arene)technetium(I) complexes” (J Med Chem, 1991).

Key:
[1] = organism: Rattus norvegicus; assay: The compound was tested for the plasma binding in rat; type: ADME, organism-based
[2] = The compound was tested for the plasma binding in human; type: ADME, cell-free
Summary of the method: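 Fresh heparinized human plasma (1.0 mL, obtained daily) was spiked with 0.02 mL test solution and incubated about 15 min. Duplicate samples went through saline-equilibrated Sephadex G-25 desalting columns by centrifugation. Eluate and gel were γ-counted for 1 min or to 1% σ error. % bound = net cpm eluate / net cpm (eluate + gel) × 100.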

[3] = tested on: Rattus norvegicus; assay: Biodistribution of compound in rat blood after 5 min of administration; type: ADME, organism-based; settings: in vivo
Summary of the method: (§1)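 Female Sprague-Dawley rats (150–200 g) received the 99mTc complex in normal saline (~12.5 μCi/mL) via a lateral tail vein at ~25 μCi/kg. They were killed by cervical dislocation 5 min after injection. Tissues were washed with saline, blotted, weighed and γ-counted, and the read-out was percent injected dose per g tissue.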

[4] = tested on: Rattus norvegicus; assay: Biodistribution of compound in rat heart after 5 min of administration; type: ADME, organism-based; settings: in vivo; summary of the method: as §1
[5] = tested on: Rattus norvegicus; assay: Biodistribution of compound in rat kidney after 5 min of administration; type: ADME, organism-based; settings: in vivo; summary of the method: as §1
[6] = tested on: Rattus norvegicus; assay: Biodistribution of compound in rat liver after 5 min of administration; type: ADME, organism-based; settings: in vivo; summary of the method: as §1
[7] = tested on: Rattus norvegicus; assay: Biodistribution of compound in rat lung after 5 min of administration; type: ADME, organism-based; settings: in vivo
Summary of the method: (§2)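 Rats received the 99mTc complex in normal saline (~12.5 μCi/mL) by lateral tail vein injection at ~25 μCi/kg and were killed by cervical dislocation at the stated time. Tissues were washed with saline, blotted, weighed and γ-counted to give percent injected dose/g. Time-course values are averages of male and female rats.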

[8] = Biodistribution of compound in rat muscle after 5 min of administration; type: ADME, organism-based, Muscle tissue; settings: in vivo; summary of the method: as §2
[9] = tested on: Rattus norvegicus; assay: Biodistribution of compound in rat blood at 90 min after intravenous administration; type: ADME, organism-based; settings: in vivo, 1.5 h
Summary of the method: (§3)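 Time course in Sprague-Dawley rats after lateral tail-vein injection of the 99mTc complex in normal saline (~12.5 μCi/mL) at ~25 μCi/kg. Tissues were sampled at the stated times, washed with saline, blotted, weighed and γ-counted to give percent injected dose per g. Values are averages of male and female rats.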

[10] = tested on: Rattus norvegicus; assay: Biodistribution of compound in rat urine at 1440 min after intravenous administration; type: ADME, organism-based; settings: in vivo, 24 h; summary of the method: as §2
[11] = tested on: Rattus norvegicus; assay: Biodistribution of compound in rat urine at 360 min after intravenous administration; type: ADME, organism-based; settings: in vivo, 6 h; summary of the method: as §2
[12] = tested on: Rattus norvegicus; assay: Biodistribution of compound in rat blood at 1440 min after intravenous administration; type: ADME, organism-based; settings: in vivo, 24 h; summary of the method: as §3
[13] = tested on: Rattus norvegicus; assay: Biodistribution of compound in rat blood at 180 min after intravenous administration; type: ADME, organism-based; settings: in vivo, 3 h; summary of the method: as §3
[14] = tested on: Rattus norvegicus; assay: Biodistribution of compound in rat blood at 360 min after intravenous administration; type: ADME, organism-based; settings: in vivo, 6 h; summary of the method: as §3
[15] = tested on: Rattus norvegicus; assay: Biodistribution of compound in rat blood at 5 min after intravenous administration; type: ADME, organism-based; settings: in vivo; summary of the method: as §3
[16] = tested on: Rattus norvegicus; assay: Biodistribution of compound in rat gonads at 1440 min after intravenous administration; type: ADME, organism-based, Gonad; settings: in vivo, 24 h; summary of the method: as §3
[17] = tested on: Rattus norvegicus; assay: Biodistribution of compound in rat gonads at 180 min after intravenous administration; type: ADME, organism-based, Gonad; settings: in vivo, 3 h; summary of the method: as §3
[18] = tested on: Rattus norvegicus; assay: Biodistribution of compound in rat gonads at 360 min after intravenous administration; type: ADME, organism-based, Gonad; settings: in vivo, 6 h; summary of the method: as §3
[19] = tested on: Rattus norvegicus; assay: Biodistribution of compound in rat gonads at 45 min after intravenous administration; type: ADME, organism-based, Gonad; settings: in vivo, 0.75 h; summary of the method: as §3
[20] = tested on: Rattus norvegicus; assay: Biodistribution of compound in rat gonads at 5 min after intravenous administration; type: ADME, organism-based, Gonad; settings: in vivo; summary of the method: as §3
[21] = tested on: Rattus norvegicus; assay: Biodistribution of compound in rat gonads at 90 min after intravenous administration; type: ADME, organism-based, Gonad; settings: in vivo, 1.5 h; summary of the method: as §3
[22] = tested on: Rattus norvegicus; assay: Biodistribution of compound in rat heart at 1440 min after intravenous administration; type: ADME, organism-based; settings: in vivo, 24 h; summary of the method: as §3
[23] = tested on: Rattus norvegicus; assay: Biodistribution of compound in rat heart at 180 min after intravenous administration; type: ADME, organism-based; settings: in vivo, 3 h; summary of the method: as §3
[24] = tested on: Rattus norvegicus; assay: Biodistribution of compound in rat heart at 360 min after intravenous administration; type: ADME, organism-based; settings: in vivo, 6 h; summary of the method: as §3
[25] = tested on: Rattus norvegicus; assay: Biodistribution of compound in rat heart at 45 min after intravenous administration; type: ADME, organism-based; settings: in vivo, 0.75 h; summary of the method: as §3
[26] = tested on: Rattus norvegicus; assay: Biodistribution of compound in rat heart at 5 min after intravenous administration; type: ADME, organism-based; settings: in vivo; summary of the method: as §3
[27] = tested on: Rattus norvegicus; assay: Biodistribution of compound in rat heart at 90 min after intravenous administration; type: ADME, organism-based; settings: in vivo, 1.5 h; summary of the method: as §3
[28] = tested on: Rattus norvegicus; assay: Biodistribution of compound in rat kidney at 1440 min after intravenous administration; type: ADME, organism-based; settings: in vivo, 24 h; summary of the method: as §3
[29] = tested on: Rattus norvegicus; assay: Biodistribution of compound in rat kidney at 180 min after intravenous administration; type: ADME, organism-based; settings: in vivo, 3 h; summary of the method: as §3
[30] = tested on: Rattus norvegicus; assay: Biodistribution of compound in rat kidney at 360 min after intravenous administration; type: ADME, organism-based; settings: in vivo, 6 h; summary of the method: as §3
[31] = tested on: Rattus norvegicus; assay: Biodistribution of compound in rat kidney at 45 min after intravenous administration; type: ADME, organism-based; settings: in vivo, 0.75 h; summary of the method: as §3
[32] = tested on: Rattus norvegicus; assay: Biodistribution of compound in rat kidney at 5 min after intravenous administration; type: ADME, organism-based; settings: in vivo; summary of the method: as §3
[33] = tested on: Rattus norvegicus; assay: Biodistribution of compound in rat kidney at 90 min after intravenous administration; type: ADME, organism-based; settings: in vivo, 1.5 h; summary of the method: as §3
[34] = tested on: Rattus norvegicus; assay: Biodistribution of compound in rat liver at 1440 min after intravenous administration; type: ADME, organism-based; settings: in vivo, 24 h; summary of the method: as §3
[35] = tested on: Rattus norvegicus; assay: Biodistribution of compound in rat liver at 180 min after intravenous administration; type: ADME, organism-based; settings: in vivo, 3 h; summary of the method: as §3
[36] = tested on: Rattus norvegicus; assay: Biodistribution of compound in rat liver at 360 min after intravenous administration; type: ADME, organism-based; settings: in vivo, 6 h; summary of the method: as §2

Work on Bis(1,3,5-trimethylbenzene)technetium yielded a Plasma binding [1] of 11%, a Plasma binding [2] of 21% and a Dose/g [3] of 0.096%. It also gave a Dose/g [4] of 1.9%, a Dose/g [5] of 7.9% and a Dose/g [6] of 0.98%. For the same substance, the Dose/g [7] was 0.82%, the Dose/g [8] was 0.35% and the Dose/ml [9] was 1.02 % dose. It also gave a Dose/ml [10] of 26 % dose, a Dose/ml [11] of 16 % dose and a Dose/ml [12] of 0.13 % dose. The Dose/ml [13] was 0.67 % dose, the Dose/ml [14] was 0.52 % dose and the Dose/ml [15] was 2.67 % dose. It also gave a Dose/g [16] of 0.018 % dose, a Dose/g [17] of 0.055 % dose and a Dose/g [18] of 0.05 % dose. The Dose/g [19] was 0.86 % dose, the Dose/g [20] was 0.1 % dose and the Dose/g [21] was 0.067 % dose. The Dose/g [22] was 0.77 % dose, the Dose/g [23] was 1 % dose and the Dose/g [24] was 1.14 % dose. The Dose/g [25] was 1.2 % dose, the Dose/g [26] was 1.37 % dose and the Dose/g [27] was 1.17 % dose. It also gave a Dose/g [28] of 0.4 % dose, a Dose/g [29] of 1.9 % dose and a Dose/g [30] of 0.9 % dose. It also gave a Dose/g [31] of 5.8 % dose, a Dose/g [32] of 13.6 % dose and a Dose/g [33] of 2 % dose/organ. For the same substance, the Dose/g [34] was 0.3 % dose/organ, the Dose/g [35] was 1.9 % dose/organ and the Dose/g [36] was 0.8 % dose/organ.
